According to ChEMBL document CHEMBL1629520, “Synthesis and optimization of antitubercular activities in a series of 4-(aryloxy)phenyl cyclopropyl methanols” (Eur J Med Chem, 2010):
In brackets after ≈: the same amount, converted by molar mass.

How the values were obtained:
[1] = tested on: Mycobacterium tuberculosis; test: Antitubercular activity against Mycobacterium tuberculosis H37Rv after 30 days by agar microdilution method; format: functional
Summary of the method: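 Compound dissolved in DMSO; two-fold dilutions added to Middlebrook 7H10 with OADC in slanted tubes, preincubated 24 h at 37 °C. Tubes then streaked with 5 × 10⁵ bacilli of H37Rv harvested from L–J culture into 0.85% saline with 0.05% Tween-80. Incubated 30 days at 37 °C. MIC is the lowest concentration giving complete inhibition of colonies, judged against drug-free control tubes.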

[2] = tested on: Mycobacterium tuberculosis; test: Antitubercular activity against Mycobacterium tuberculosis H37Rv infected in mouse BMDM assessed as reduction in intracellular CFU at 5 times MIC after 4 weeks relative to control; format: functional; parameters: scale not given: the % may be the effect or the level left
Summary of the method: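 Murine bone-marrow macrophages cultured 5 days, then infected 3 h with 5 × 10⁶ H37Rv in antibiotic-free DMEM/10% FBS. Extracellular bacteria washed off, and compound added at 5× MIC. After 4 days at 37 °C, 5% CO₂, cells lysed with 0.1% saponin. Lysates serially diluted in saline and plated on 7H11; colonies counted after 4 weeks at 37 °C.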

[3] = tested on: Mycobacterium tuberculosis; test: Antitubercular activity against Mycobacterium tuberculosis H37Rv infected in swiss mouse assessed as increase in mean survival time at 100 mg/kg, po qd for 28 days measured on day 30; format: functional
Summary of the method: (§1)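 Outbred female Swiss mice (18–20 g) infected i.v. via lateral vein with 10⁷ CFU H37Rv; groups of 10 formed next day. Test compound given as aqueous suspension at 100 mg/kg, INH at 25 mg/kg; placebo given to infected controls. All dosing oral, daily for 28 days. Mean survival time and % survivors scored at days 30 and 40; lung bacillary load per g determined on day 30.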

[4] = tested on: Mycobacterium tuberculosis; test: Antitubercular activity against Mycobacterium tuberculosis H37Rv infected in swiss mouse assessed as increase in mean survival time at 25 mg/kg, po qd for 28 days measured on day 30 relative to control; format: functional; summary of the method: as §1
[5] = tested on: Mycobacterium tuberculosis; test: Antitubercular activity against Mycobacterium tuberculosis H37Rv infected in swiss mouse assessed as increase mouse survival at 25 mg/kg, po qd for 28 days measured on day 40 relative to control; format: functional; summary of the method: as §1
[6] = tested on: Mycobacterium tuberculosis; test: Antitubercular activity against Mycobacterium tuberculosis H37Rv infected in swiss mouse assessed as increase mouse survival at 25 mg/kg, po qd for 28 days measured on day 30 relative to control; format: functional; summary of the method: as §1
[7] = tested on: Mycobacterium tuberculosis; test: Antitubercular activity against Mycobacterium tuberculosis H37Rv infected in swiss mouse assessed as increase in mean survival time at 25 mg/kg, po qd for 28 days measured on day 40; format: functional; summary of the method: as §1
[8] = Selectivity index, ratio of IC50 for african green monkey Vero cells to MIC for Mycobacterium tuberculosis H37Rv; format: functional
Summary of the method: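 Vero cells seeded at 10,000/well in DMEM with antibiotics and 10% FBS, allowed to adhere overnight (37 °C, 5% CO₂). […] MTS added for 2 h, absorbance read at 490 nm, with DMSO wells taken as 100% survival. IC50 divided by H37Rv agar MIC.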

[9] = Cytotoxicity against mouse BMDM after 48 hrs by MTS assay; format: cell-based
Summary of the method: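 Mouse bone-marrow cells were flushed into DMEM with 10% FBS, 15% L-929 conditioned supernatant and non-essential amino acids. They were plated at 10⁵/well and cultured 5 days at 37 °C, 5% CO₂, with medium changed every 3rd day. Graded compound concentrations were added in antibiotic-free FBS-DMEM for 48 h. MTS was added for 2 h and A490 read, with DMSO wells taken as 100% survival.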

[10] = Selectivity index, ratio of IC50 for mouse BMDM to MIC for Mycobacterium tuberculosis H37Rv; format: functional
Summary of the method: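 Bone-marrow cells flushed with DMEM containing 10% FBS, 15% L-929 conditioned supernatant and non-essential amino acids. Seeded at 10⁵/well and grown 5 days, medium changed every 3rd day. Compounds added in antibiotic-free FBS-DMEM for 48 h. MTS added for 2 h, A490 read, DMSO wells taken as 100%. IC50 divided by H37Rv MIC.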

[11] = tested on: Vero; test: Cytotoxicity against african green monkey Vero cells after 24 hrs by MTS assay; format: cell-based; details: Chlorocebus sabaeus
Summary of the method: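 Vero cells were seeded at 10,000/well in DMEM with antibiotics and 10% FBS and left to adhere overnight at 37 °C, 5% CO₂. […] MTS was then added for 2 h and A490 read, with DMSO wells taken as 100% survival.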

[12] = tested on: Mycobacterium tuberculosis; test: Antitubercular activity against drug-susceptible Mycobacterium tuberculosis clinical isolate2 after 30 days by agar microdilution method; format: functional
[13] = tested on: Mycobacterium tuberculosis; test: Antitubercular activity against Mycobacterium tuberculosis H37Rv infected in swiss mouse assessed as decrease in bacilli load in lungs at 100 mg/kg, po qd for 28 days measured on day 30; format: functional; summary of the method: as §1
[14] = tested on: Mycobacterium tuberculosis; test: Antitubercular activity against Mycobacterium tuberculosis H37Rv infected in swiss mouse assessed as increase in mean survival time at 100 mg/kg, po qd for 28 days measured on day 40; format: functional; summary of the method: as §1
[15] = Chemical stability of the compound in HCl at […] assessed as compound remaining after 3 hrs by HPLC analysis; format: physicochemical; details: HCl solution; read-out: Stability
Summary of the method: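 Compound held in 0.1N HCl (gastric pH) at ambient temperature for up to 3 h and analysed by HPLC on a CN column (250 mm × 4 mm, 5 µm) at 25 ± 3 °C with PDA detection. Intact parent was followed by its peak, and degradation products by their retention times.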

[16] = tested on: Mycobacterium tuberculosis; test: Antitubercular activity against Mycobacterium tuberculosis H37Rv infected in swiss mouse assessed as increase mouse survival at 100 mg/kg, po qd for 28 days measured on day 30 relative to control; format: functional; summary of the method: as §1
[17] = tested on: Mycobacterium tuberculosis; test: Antitubercular activity against drug-susceptible Mycobacterium tuberculosis clinical isolate1 after 30 days by agar microdilution method; format: functional
[18] = tested on: Mycobacterium tuberculosis; test: Antitubercular activity against Mycobacterium tuberculosis H37Rv infected in swiss mouse assessed as increase mouse survival at 100 mg/kg, po qd for 28 days measured on day 40 relative to control; format: functional; summary of the method: as §1

OC(c1ccc(OCc2ccc(Br)cc2)cc1)C1CC1 (stereo not drawn)
MIC [1]: 6.25 µg/mL (≈ 18.8 µM)
Activity [2]: 88%
MST [3]: 23.37

OC(c1ccc(OCc2cccc(OCCN3CCCCC3)c2)cc1)C1CC1 (stereo not drawn)
MIC [1]: 6.25 µg/mL (≈ 16.4 µM)

NNC(=O)c1ccncc1 [ISONIAZID]
MST [4]: 30
survival at 25 mg/kg [5]: 100%
survival at 25 mg/kg [6]: 100%
MST [7]: 40

COc1cc(COc2ccc(C(O)C3CC3)cc2)ccc1OCCN1CCCCC1 (stereo not drawn)
MIC [1]: 6.25 µg/mL (≈ 15.2 µM)

CN(C)CCOc1ccc(COc2ccc(C(O)C3CC3)cc2)cc1 (stereo not drawn)
Selectivity Index [8]: >10
MIC [1]: 3.12 µg/mL (≈ 9.14 µM)
Activity [2]: 80%
IC50 [9]: > 50 µg/mL
Selectivity Index [10]: > 10
IC50 [11]: > 50 µg/mL
MST [3]: 12.85

CCCCN(CCCC)CCOc1ccc(C(=O)C2CC2)cc1
MIC [1]: > 12.5 µg/mL

CCCCN(CCCC)CCOc1ccc(C(O)C2CC2)cc1 (stereo not drawn)
MIC [1]: 12.5 µg/mL (≈ 39.1 µM)

COc1cc(COc2ccc(C(O)C3CC3)cc2)cc(OC)c1OC (stereo not drawn)
MIC [1]: 12.5 µg/mL (≈ 36.3 µM)

COc1cc(COc2ccc(C(=O)C3CC3)cc2)ccc1OCCN1CCOCC1
MIC [1]: 6.25 µg/mL (≈ 15.2 µM)

OC(c1ccc(OCc2cccc(Br)c2)cc1)C1CC1 (stereo not drawn)
MIC [1]: 12.5 µg/mL (≈ 37.5 µM)

COc1cc(COc2ccc(C(O)C3CC3)cc2)ccc1OCCN1CCOCC1 (stereo not drawn)
MIC [1]: 12.5 µg/mL (≈ 30.2 µM)

COc1cc(COc2ccc(C(O)C3CC3)cc2)ccc1OCCN(C(C)C)C(C)C (stereo not drawn)
MIC [1]: > 12.5 µg/mL

OC(c1ccc(OCc2ccc(OCCN3CCOCC3)cc2)cc1)C1CC1 (stereo not drawn)
Selectivity Index [8]: >10
MIC [1]: 3.12 µg/mL (≈ 8.14 µM)
Activity [2]: 89%
IC50 [9]: > 50 µg/mL
Selectivity Index [10]: > 10
IC50 [11]: > 50 µg/mL

COc1cc(COc2ccc(C(=O)C3CC3)cc2)cc(OC)c1OC
MIC [1]: > 12.5 µg/mL

O=[N+]([O-])c1cccc(COc2ccc(C(O)C3CC3)cc2)c1 (stereo not drawn)
MIC [1]: 6.25 µg/mL (≈ 20.9 µM)

OC(c1ccc(OCc2ccc(OCc3ccccc3)cc2)cc1)C1CC1 (stereo not drawn)
Selectivity Index [8]: >10
MIC [1]: 3.12 µg/mL (≈ 8.66 µM)
Activity [2]: 54%
IC50 [9]: > 50 µg/mL
Selectivity Index [10]: > 10
IC50 [11]: > 50 µg/mL

O=C(c1ccc(OCc2cccc([N+](=O)[O-])c2)cc1)C1CC1
MIC [1]: 6.25 µg/mL (≈ 21 µM)

COc1cc(COc2ccc(C(=O)C3CC3)cc2)ccc1OCCN1CCCCC1
MIC [1]: > 12.5 µg/mL

OC(c1ccc(OCc2ccc(OCCN3CCCCC3)cc2)cc1)C1CC1 (stereo not drawn)
MIC [12]: > 12.5 µg/mL
Activity [13]: 9 ×10⁷ /g
Selectivity Index [8]: >10
MST [14]: 31.62
MIC [1]: 3.12 µg/mL (≈ 8.18 µM)
Activity [2]: 98%
remaining at 3 h [15]: < 70%
IC50 [9]: > 50 µg/mL
Selectivity Index [10]: > 10
survival at 100 mg/kg [16]: 50%
MIC [17]: > 12.5 µg/mL
IC50 [11]: > 50 µg/mL
MST [3]: 27.5
survival at 100 mg/kg [18]: 25%

O=C(c1ccc(OCc2ccc(Br)cc2)cc1)C1CC1
MIC [1]: 6.25 µg/mL (≈ 18.9 µM)

O=C(c1ccc(OCc2ccc(OCc3ccccc3)cc2)cc1)C1CC1
Selectivity Index [8]: >10
MIC [1]: 1.56 µg/mL (≈ 4.35 µM)
Activity [2]: 0%
IC50 [9]: > 50 µg/mL
Selectivity Index [10]: > 10
IC50 [11]: > 50 µg/mL

CN(C)CCOc1ccc(COc2ccc(C(=O)C3CC3)cc2)cc1
MIC [1]: > 12.5 µg/mL

COc1cc(COc2ccc(C(=O)C3CC3)cc2)ccc1OCCN(C(C)C)C(C)C
MIC [1]: > 12.5 µg/mL

CC(C)N(CCOc1ccc(COc2ccc(C(=O)C3CC3)cc2)cc1)C(C)C
MIC [1]: 12.5 µg/mL (≈ 31.6 µM)

O=C(c1ccc(OCc2cccc(Br)c2)cc1)C1CC1
MIC [1]: 12.5 µg/mL (≈ 37.7 µM)

O=C(c1ccc(OCc2cccc(OCCN3CCCCC3)c2)cc1)C1CC1
MIC [1]: 12.5 µg/mL (≈ 32.9 µM)

O=C(c1ccc(OCc2ccc(OCCN3CCCCC3)cc2)cc1)C1CC1
MIC [1]: 12.5 µg/mL (≈ 32.9 µM)

CC(C)N(CCOc1ccc(COc2ccc(C(O)C3CC3)cc2)cc1)C(C)C (stereo not drawn)
MIC [1]: 12.5 µg/mL (≈ 31.4 µM)

O=C(c1ccc(OCc2ccc(OCCN3CCOCC3)cc2)cc1)C1CC1
MIC [1]: 6.25 µg/mL (≈ 16.4 µM)
